Assay outcomes (PubChem BioAssay)
The list is not random: actives were taken first. Their share in the collection is about 3.7%.
hERG rescue: compounds protecting human hERG from proarrhythmic drug block; actives 0.51% (n = 310,000); activation (rescue from dofetilide block), less the hit threshold, % at 10 µM; AID 1511; CHO-hERG, FluxOR thallium flux, dofetilide IC70 present; Q12809;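 active means activation above the mean of controls blocked by dofetilide plus 5 SD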;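 further: thallium influx through hERG after potassium depolarization seen as dye fluorescence rise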
KCNK9 block: blocks the human KCNK9 two-pore domain potassium channel. Q9NPC2. HEK293 KCNK9, FluxOR thallium flux fluorescence; stronger effect = lower value. B-score at 10 µM. actives 1.2% (n = 310,000). AID 488922;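 active means ratio B-score over 3 SD below the library mean, with starting fluorescence within 5 SD of its mean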;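 further: negative B-score means less thallium flux so channel inhibition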
KCNQ1 block: human KCNQ1 channel inhibition | P51787 | actives 1.3% (n = 310,000) | CHO-K1 KCNQ1, FluxOR thallium flux fluorescence; stronger effect = higher value | B-score at 10 µM;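 active means compounds whose thallium flux B-score, printed positive for inhibition, exceeds three library SD while starting fluorescence stays within three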;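 further: channel opened by potassium depolarization with thallium stimulus after 20 min compound exposure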
Target sequence (P51787 whole entry, looked up): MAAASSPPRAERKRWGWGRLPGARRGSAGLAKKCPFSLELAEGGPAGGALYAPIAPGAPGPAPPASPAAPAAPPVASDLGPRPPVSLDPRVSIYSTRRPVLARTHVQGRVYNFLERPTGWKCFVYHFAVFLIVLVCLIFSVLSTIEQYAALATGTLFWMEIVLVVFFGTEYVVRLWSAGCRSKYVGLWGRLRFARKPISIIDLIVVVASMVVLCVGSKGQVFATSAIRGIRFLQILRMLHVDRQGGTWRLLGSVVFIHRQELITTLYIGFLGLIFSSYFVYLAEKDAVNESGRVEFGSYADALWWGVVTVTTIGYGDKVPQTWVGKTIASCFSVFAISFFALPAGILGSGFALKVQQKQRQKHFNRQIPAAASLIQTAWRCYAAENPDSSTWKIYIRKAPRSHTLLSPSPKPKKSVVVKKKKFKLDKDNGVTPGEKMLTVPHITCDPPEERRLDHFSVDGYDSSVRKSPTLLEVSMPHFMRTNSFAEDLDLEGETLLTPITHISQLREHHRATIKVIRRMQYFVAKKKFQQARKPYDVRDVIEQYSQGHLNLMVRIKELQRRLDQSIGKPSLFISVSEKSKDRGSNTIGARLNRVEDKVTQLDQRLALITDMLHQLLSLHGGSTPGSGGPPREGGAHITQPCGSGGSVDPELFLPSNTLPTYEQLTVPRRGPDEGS
KCNQ1 act: potentiates or activates the human KCNQ1 potassium channel; P51787; actives 0.35% (n = 310,000); B-score at 10 µM; CHO-K1 KCNQ1, thallium flux FluxOR fluorescence; stronger effect = higher value;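 active means fluorescence ratio B-score, a plate-corrected score, at least three library SD, with initial intensity B-score within 5 SD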
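assay system = CHO-K1 cells stably expressing KCNQ1 | medium = assay buffer, equal DMSO in all wells | timing = 37 °C overnight plating, 90-min dark dye load, 20-min compound pretreatment | measured by = kinetic FluxOR thallium fluorescence, 10-s 1-Hz baseline, 110-s post-stimulus read | measure = fluorescence change relative to baseline, converted to B score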
KCNK3 inh: human KCNK3 channel inhibition, primary screen. CHO-KCNK3 thallium flux, FluxOR fluorescence; stronger effect = lower value. B-score at 10 µM. actives 0.84% (n = 340,000). AID 602410;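 active means B-score under library mean minus 4 SD, starting fluorescence ratio at most library mean plus 5 SD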;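 further: more negative B-score means stronger inhibition of thallium flux through KCNK3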
Kir21 block: Kir2.1 (mouse) channel inhibition; P35561; HEK293-Kir2.1, FluxOR thallium flux fluorescence; stronger effect = lower value; B-score at 10 µM; actives 0.85% (n = 310,000); AID 1672;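 active means fluorescence ratio B-score at or below minus 3 SD of library scores, with starting-brightness B-score within 2 SD, cut at about -4.2 in these data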;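 further: channel flux triggered by added potassium and thallium sulfate stimulus; B-score of peak minus minimum fluorescence over baseline after thallium stimulus; more negative B-score means stronger Kir2.1 block with less thallium influx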
The depositor's hits bear a star; i = inactive; nt = no result shown.

SMILES	hERG rescue	KCNK9 block	KCNQ1 block	KCNQ1 act	KCNK3 inh	Kir21 block
O=C(NCc1cccs1)c1ccc(CS(=O)Cc2cccc(Cl)c2)o1 (centres undefined)	-4	i	i	i	i	1.1
CC(C)(C)N1C(=O)[C@H]2[C@@H](c3ccc(Br)cc3)N3C(=O)N(c4cccc(Br)c4)C(=O)[C@@]3(Cc3ccccc3)[C@H]2C1=O	-4	-6.9*	i	i	i	-1
N#CC1=C(N)NC(SCC(=O)c2ccc(Br)cc2)=C(C#N)C12CCCCC2	-26	i	12*	i	i	-1.1
O=c1[nH]c(SCc2c(Cl)cccc2Cl)nc2ccccc12	-22	i	i	i	i	-0.42
CCc1nc(SCc2ccc(Cl)cc2)n[nH]1	-7	i	i	i	i	0.14
COc1cccc(NC(=O)NCC2CCN(Cc3ccc(F)cc3)CC2)c1	-6	i	i	8*	i	0
CN(CCc1ccccn1)C(=O)CCC1CCCN(C(=O)c2c3c(nn2C)CCCC3)C1 (centres undefined)	-12	i	i	i	i	0.67
O=C(NCc1ccc(Cl)cc1)c1cc(S(=O)(=O)N2CCCCC2)c[nH]1	-11	i	i	i	i	-1.8
Cc1ccc(Sc2cnn(-c3ccccc3)c(=O)c2Cl)cc1	-7	i	10*	i	i	-3.2
CCc1cc(CNC(=O)CC2C(=O)NCCN2Cc2cccc(OC)c2)on1 (centres undefined)	-9	i	i	i	i	0.85
Cc1ccc(C)c(-c2cc(C(=O)Nc3sc(C)c(C)c3C(N)=O)c3ccccc3n2)c1	-16	i	6*	i	i	0.34
COc1ccc(Cn2c(S(=O)(=O)CC(N)=O)nc3ccccc32)cc1[N+](=O)[O-]	-10	i	i	i	nt	-0.25
COc1ccccc1OCCSc1nc2ccccc2n1CCC(=O)O	-6	i	i	i	i	1.7
CCC(C)NC(=O)CCc1nc2ccccc2n1-c1ccccc1 (centres undefined)	-8	i	i	i	i	0.48
O=P(c1ccccc1)(c1ccccc1)N(c1ccccc1)c1ccccc1	-4	i	7*	i	i	0
CS(=O)(=O)c1ccc(C(=O)Nc2ccc(N3CCOCC3)cc2)c(Cl)c1	-8	i	i	i	i	-0.19
C=CCn1c(SCN2C(=O)c3ccccc3C2=O)nc2ccc(Cl)cc2c1=O	3	i	i	9*	i	-1.8
CCc1nc2ccccc2c(C(=O)OCC(=O)Nc2cccc(S(=O)(=O)N3CCOCC3)c2)c1C	-12	i	i	i	-9*	0.9
CC(/C=N/n1c(-c2ccc(Cl)cc2)n[nH]c1=S)=C\c1ccco1	3	i	i	9*	i	0.8
COCCCNCCCCOc1c(Cl)cc(C)cc1Br	-17	i	i	i	i	-6*
Cc1ccc(C(=O)OCC(=O)NCc2cccs2)c(C)c1	-11	i	i	i	i	-0.51
O=C(c1ccco1)N1CCc2[nH]nc(-c3ccc(Cl)cc3)c2C1	-7	i	i	i	i	3
CC1(C)CC(=O)C(C(C2=C(O)CC(C)(C)CC2=O)c2ccc(Br)s2)C(=O)C1 (centres undefined)	-17	i	i	i	i	-7.4*
Fc1cccc2sc(Nc3nc4c(F)cccc4s3)nc12	13*	i	i	i	i	0.68
O=[N+]([O-])c1cc([N+](=O)[O-])c(Oc2cc(F)ccc2F)cc1NN1CCCCC1	-4	i	i	i	i	-0.66
SMILES	hERG rescue	KCNK9 block	KCNQ1 block	KCNQ1 act	KCNK3 inh	Kir21 block
COc1ccc(NS(=O)(=O)c2ccc(C(=O)N3CCCCCC3)cc2)cc1	nt	nt	nt	nt	i	nt
CC1Cc2ccccc2N1Cc1cc(=O)c(OCC(=O)NCCc2ccccc2)co1 (centres undefined)	-10	i	i	i	i	0
O=C1/C(=C\c2ccc(O)c(O)c2)C(c2ccccc2)=NN1c1ccccc1	-29	i	6*	i	i	-2.6
CC(/C=C1\SC(=S)N(CC(=O)O)C1=O)=C\c1ccccc1	-5	i	i	i	i	2.1
COc1ccc(NC(=O)C2C3C=CC(C3)C2C(=O)O)cc1 (centres undefined)	-7	i	i	i	i	0.62
COc1cnn(-c2ccccc2)c(=O)c1SCc1ccc(Cl)cc1Cl	-7	i	i	i	i	-0.22
COC(=O)c1ccc(CO/N=C/c2cccc([N+](=O)[O-])c2)cc1	-1	-6.7*	i	i	i	0.63
COC(=O)c1ccc(C(C(=O)NC2CCCCC2)N(C(=O)Cc2cccs2)C2CC2)cc1 (centres undefined)	-6	i	6*	i	i	0.23
COc1ccc(C=Nc2ccc3[nH]ncc3c2)c(O)c1	-8	i	i	i	i	-0.99
O=C(NNC(=O)C1CCCCC1)c1ccncc1	-7	i	i	i	i	-1.4
CCC(C)NCCOCCOc1ccc(Cl)c2ccccc12 (centres undefined)	-15	i	i	i	i	-9.7*
COC(=O)Cc1csc(Nc2ccccc2)n1	-3	i	i	i	i	0.01
Cc1cc(C)n(/N=C/c2cc(Cl)cc(Cl)c2O)c(=O)c1	-1	i	i	15*	i	-0.69
O=C(NCc1ccc2c(c1)OCO2)C(=O)NCC1OCCCN1S(=O)(=O)c1ccc(F)cc1 (centres undefined)	-6	i	i	i	i	-1.7
N#CC1=C(N)NC(SCc2ccc(F)cc2)=C(C#N)C12CCCCC2	-26	i	i	i	i	-4.4*
Cc1cc(C(=O)N/N=C/c2c(C)[nH]n(-c3ccccc3)c2=O)n[nH]1	-8	i	i	i	i	1.1
Cc1ccc(C)c(N2CCN(CCCNC(=O)Cn3cccc3C(=O)c3ccccc3C)CC2)c1	-27	i	i	i	i	-7.4*
Cc1ccc(CNC(=O)c2ccc(N3CCc4ccccc43)c([N+](=O)[O-])c2)cc1	-21	i	i	i	i	-6.5*
CCn1c(CNC(=O)c2ccccc2OC)nnc1SCC(=O)c1ccc(F)cc1	-4	i	i	i	i	-0.38
Cc1ccccc1OCc1nc2ccccc2c(=O)n1/N=C/c1cn[nH]c1-c1ccccc1	-13	i	i	i	i	0.03
O=C(NC(=S)Nc1ccccc1F)c1ccc(Br)o1	32*	i	i	77*	i	-0.25
O=C(Nc1ccccc1C(=O)O)c1cc(S(=O)(=O)Nc2ccccc2)ccc1Cl	-11	i	i	i	i	-0.71
